Screening results deposited in PubChem BioAssay by several laboratories.
KCNK9 inh = human KCNK9 channel inhibition; HEK293 KCNK9, FluxOR thallium flux fluorescence; hits give low values; 310,000 tested, 1.2% active; B-score at 10 µM;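 active means ratio B-score over 3 SD below the library mean, with starting fluorescence within 5 SD of its mean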;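 further: negative B-score means less thallium flux so channel inhibition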
KCNQ1 block = inhibitors of human KCNQ1 potassium channel. P51787. CHO-K1 KCNQ1, FluxOR thallium flux fluorescence; hits give high values. B-score at 10 µM. 310,000 tested, 1.3% active. AID 2642;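 active means compounds whose thallium flux B-score, printed positive for inhibition, exceeds three library SD while starting fluorescence stays within three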;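 further: channel opened by potassium depolarization with thallium stimulus after 20 min compound exposure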
Cl transport mod = modulators of human KCC2 chloride dependent transport; AID 1456; 190,000 tested, 2.2% active; Q9H2X9; KCC2 cells, thallium flux FluoZin-2 fluorescence; B-score of Tl+ flux slope (higher = more flux/activation; lower = inhibition) at 10 µM;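 active means thallium flux slope and its plate-corrected score both differing from the plate sample mean at a set confidence after two filtering rounds, in either direction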;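 further: slope of fluorescence scaled to starting intensity during 10 to 20 s after thallium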
KCNK3 block = human KCNK3 channel inhibition, primary screen | O14649 | CHO-KCNK3 thallium flux, FluxOR fluorescence; hits give low values | 340,000 tested, 0.84% active | B-score at 10 µM | AID 602410;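 active means B-score under library mean minus 4 SD, starting fluorescence ratio at most library mean plus 5 SD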;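 further: more negative B-score means stronger inhibition of thallium flux through KCNK3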
Target sequence (O14649 whole entry, looked up): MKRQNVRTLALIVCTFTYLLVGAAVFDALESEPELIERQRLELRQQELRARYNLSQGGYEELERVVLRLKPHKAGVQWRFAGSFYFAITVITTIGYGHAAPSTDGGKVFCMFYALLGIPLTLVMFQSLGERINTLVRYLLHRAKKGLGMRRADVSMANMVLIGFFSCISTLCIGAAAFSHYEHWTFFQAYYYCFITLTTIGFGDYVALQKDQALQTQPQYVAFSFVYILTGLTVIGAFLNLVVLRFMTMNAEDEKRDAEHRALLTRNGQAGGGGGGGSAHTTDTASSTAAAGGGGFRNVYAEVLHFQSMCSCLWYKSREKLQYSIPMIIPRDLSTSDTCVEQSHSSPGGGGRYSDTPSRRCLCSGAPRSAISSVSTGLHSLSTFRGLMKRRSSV
KCNQ1 pot = potentiates or activates the human KCNQ1 potassium channel | P51787 | CHO-K1 KCNQ1, thallium flux FluxOR fluorescence; hits give high values | B-score at 10 µM | 310,000 tested, 0.35% active | AID 2648;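 active means fluorescence ratio B-score, a plate-corrected score, at least three library SD, with initial intensity B-score within 5 SD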
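assay system = CHO-K1 cells stably expressing KCNQ1 | medium = assay buffer, equal DMSO in all wells | timing = 37 °C overnight plating, 90-min dark dye load, 20-min compound pretreatment | measured by = kinetic FluxOR thallium fluorescence, 10-s 1-Hz baseline, 110-s post-stimulus read | measure = fluorescence change relative to baseline, converted to B score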
hERG rescue = hERG (human) protection from proarrhythmic block. AID 1511. 310,000 tested, 0.51% active. CHO-hERG, FluxOR thallium flux, dofetilide IC70 present. activation (rescue from dofetilide block), less the hit threshold, % at 10 µM;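 active means activation above the mean of controls blocked by dofetilide plus 5 SD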;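 further: thallium influx through hERG after potassium depolarization seen as dye fluorescence rise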
Starred values were filed as active, the others as inactive; i = inactive; x = no result given. Only some compounds are listed: those with a hit (about 4.1% of all), similar ones and a draw of the others.

SMILES | KCNK9 inh | KCNQ1 block | Cl transport mod | KCNK3 block | KCNQ1 pot | hERG rescue
CCCCOc1ccc(Nc2cc(Cl)ccc2C(=O)O)cn1 | i | i | 13* | i | i | -5
COc1ccccc1/C=C/C(=O)NC(=S)N(C)C1CCCCC1 | i | i | 9.8* | i | i | -4
Cc1ccc(N2C(=O)N(CC(=O)Nc3ccccc3C(F)(F)F)C(=O)C2C)cc1 (stereo not given) | x | x | x | i | x | x
CCOC(=O)c1sc(NC(=O)Nc2ccccc2)cc1C | i | 6* | -0.32 | i | i | -18
O=[N+]([O-])c1ccc(N/N=C/C=C/c2ccco2)cc1 | -7.2* | i | x | i | i | -6
O=C(NCc1cccnc1)C(=O)Nc1nc(C23CC4CC(CC(C4)C2)C3)cs1 | i | i | 1.6 | i | i | -15
Cc1ccc(C)c(NC(=O)C2CCCN(S(=O)(=O)c3c(C)nn(C)c3C)C2)c1 (stereo not given) | i | i | x | i | i | -8
N#CCc1ccc(NS(=O)(=O)c2ccc(C3CCCCC3)cc2)cc1 | -6.9* | i | 0.73 | i | i | -13
Cc1nn(C)cc1CN(C)Cc1c(C(=O)N(C)Cc2ccccc2)nc2ccccn12 | i | i | 0.2 | i | i | 6.5*
CC(C)[C@H](CO)N(Cc1cccc(F)c1)c1nc(Nc2cccc(Cl)c2)c2ncn(C(C)C)c2n1 | i | i | 0.25 | i | i | -6
O=C(CSc1cn[nH]n1)Nc1cccc(C(=O)O)c1 | i | i | x | i | i | -9
COc1ccc(NC(=O)CN(c2ccc(OC)c(Cl)c2)S(=O)(=O)c2ccccc2)c(OC)c1 | i | 6* | x | i | i | -1
CC(C)Cn1c(=O)c(C(=O)NCc2ccc3c(c2)OCO3)c(O)c2ccccc21 | i | i | x | i | i | -7
Cc1ccc(C(=O)OCC(=O)N(C)c2ccccc2)cc1C | i | i | x | i | 11* | -4
O=C(N/N=C/c1cn(-c2ccccc2)nc1-c1cccnc1)c1ccc(F)cc1 | i | i | -0.75 | i | i | -10
CCn1c(SCc2ccc(F)cc2)nc2ccccc2c1=O | i | i | x | i | i | -5
CCN(CC)CCNC(=O)c1c(O)c2cc(OC)c(OC)cc2[nH]c1=O | i | i | 1.3 | i | i | 5.0*
COc1ccc(-c2nnc(-c3ccccc3O)o2)cc1 | i | i | x | i | i | 5.1*
CN(C(=S)NC(=O)CCCOc1ccc(Cl)cc1Cl)c1ccccc1 | i | i | 39* | i | i | -16
CCOC(=O)N1CCC(NC(=O)Cn2ncc3ccccc32)CC1 | i | i | 0.024 | i | i | 3
Cc1ccc(NC(=O)CCCc2ccccc2)nc1 | i | 6* | -1.4 | i | i | -16
Cc1ccccc1C(=O)N/N=C/c1ccccn1 | i | i | -0.38 | i | i | -1
COc1ccc(C(CCNCc2ccc(OC(C)C)cc2)c2ccccc2OC)cc1 (stereo not given) | i | 6* | x | i | i | -20
Cc1cccc(OC(=O)n2c(=S)oc3cc(Cl)ccc32)c1 | x | x | 4.7* | i | x | x
Brc1cccc(OCCN2CCCCC2)c1 | i | i | 0.19 | i | i | -5
SMILES | KCNK9 inh | KCNQ1 block | Cl transport mod | KCNK3 block | KCNQ1 pot | hERG rescue
COc1ccc(C(C[N+](=O)[O-])c2c(-c3ccccc3)cc3ccccn23)cc1 (stereo not given) | i | 8* | -0.44 | i | i | -11
O=C(COc1ccc(Cl)cc1Br)Nc1ccccc1N1CCCC1 | i | i | x | i | i | -12
COc1ccc(C(=O)NNC(=S)NC(=O)c2ccc(Cl)cc2)cc1 | i | i | x | i | i | -9
CC1CCCCC1NCC(=O)NCc1ccc(F)cc1 (stereo not given) | i | i | x | i | i | 4.7*
CC(=O)Nc1ccc(Nc2nc(-c3ccccc3)nc3ccccc23)cc1 | i | i | 0.021 | i | i | -11
CCc1ccc2oc(-c3ccc(OC)cc3)cc(=Nc3cccc(C(=O)O)c3)c2c1 | i | i | -7.2* | i | i | -12
CCCc1ccc(/C=C2\C(=O)c3ccccc3C(O)=C2C(=O)OCC)cc1 | i | i | x | x | 8* | -9
CN(C)c1ccc(C(=O)N/N=C/c2ccccn2)cc1 | i | i | x | i | i | -10
CCN(CC)S(=O)(=O)c1cc(NC(=O)CSCc2c(C)noc2C)ccc1C | x | x | x | -10* | x | x
CN(C)C(=O)c1c2c(nc3ccccc13)CCCC2 | i | i | x | i | i | 8.1*
C=CCn1c(=O)c(C(=O)Nc2ccccc2C(=O)OCC)c(O)c2ccccc21 | i | i | -0.73 | -9.9* | i | -14
O=C(CCc1ccncc1)N1CCCC(Nc2ccc(F)cc2)C1 (stereo not given) | i | i | x | i | i | -2
COC(CNC(=O)c1ccc(-n2c(=S)[nH]c3ccccc3c2=O)cc1)OC | i | i | 1.4 | i | i | -11
CCC1=C(OC(=O)N(CC)CC)N2C(=O)OC(=NCC3CC3)[C@]2(Cc2ccccc2)[C@H]2C1=CC[C@H]1C(=O)N(CC(=O)OC)C(=O)[C@H]12 | -6.8* | i | -1.3 | x | i | -8
COc1ccc(NC(=O)CSc2nnc(Cc3ccccc3)c(=O)n2N)cc1OC | i | i | x | i | i | -7
CCOc1ccc(Cn2nnc(-c3ccc(S(C)(=O)=O)cc3)n2)cc1OCC | x | x | x | i | x | x
CC(Oc1ccccc1F)c1nnc(SCC(=O)NCc2ccc3c(c2)OCO3)o1 (stereo not given) | x | x | x | i | x | x
COC(=O)c1c(NC(=O)C(C)(C)C)sc2c1C(C(=O)OC)CC2 (stereo not given) | i | i | 0.93 | i | i | -9
Cc1ccccc1OCC(=O)Nc1cccc(C(=O)O)c1 | i | i | 0.048 | i | i | 5.5*
O=C(CCN1C(=O)/C(=C\c2cccc(Br)c2)SC1=S)N1CCOCC1 | i | i | x | i | i | -2
O=C(CN1CCN(C(=O)C2CC2)CC1)Nc1cc(C(F)(F)F)cc(C(F)(F)F)c1 | x | x | x | i | x | x
CC(=O)OC1C=CCC2C(=O)c3cccc(O)c3C(O)C12 (stereo not given) | x | x | x | i | x | x
CSc1nc(Oc2ccc3ccccc3c2)c2ccccc2n1 | -7.2* | i | 0.34 | i | i | -10
Cc1[nH]n(-c2ccc([N+](=O)[O-])cc2)c(=O)c1C=NCC1CCCO1 (stereo not given) | i | i | -1.4 | i | i | -1
CC(C)Cn1nc(C(=O)Nc2cccc(C(=O)NC3CC3)c2)c2ccccc2c1=O | x | x | x | i | x | x
